Measurements as given in ChEMBL document CHEMBL3085652, “Synthesis and antiproliferative activity of α-branched α,β-unsaturated ketones” (2013).

Key:
Assay type in all cases: functional
[1] = Growth inhibition of human HBL100 cells after 48 hrs by SRB assay; settings: HBL-100, 48 h
How it was run: (§1)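 Cells from an academic source, kept in 25 cm² flasks in RPMI 1640 with 5% heat-inactivated fetal calf serum. Dosing began day 1 after plating, in triplicate at several dilutions across […]. Vehicle controls got DMSO 0.25% v/v. After 48 h exposure, cells were fixed with ice-cold 50% w/v TCA for 60 min at 4 °C and stained by SRB. OD was read at 492 nm, corrected for medium-only background, and GI50 was derived from dose-response data.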

[2] = test system: T47D; assay: Growth inhibition of human T47D cells after 48 hrs by SRB assay; how it was run: as §1
[3] = test system: WiDr; assay: Growth inhibition of human WiDr cells after 48 hrs by SRB assay; how it was run: as §1
[4] = test system: HeLa; assay: Growth inhibition of human HeLa cells after 48 hrs by SRB assay; how it was run: as §1
[5] = test system: SW1573; assay: Growth inhibition of human SW1573 cells after 48 hrs by SRB assay; settings: SW1573, 48 h; how it was run: as §1

SMILES | GI50 [1] [µM] | GI50 [2] [µM] | GI50 [3] [µM] | GI50 [4] [µM] | GI50 [5] [µM]
O=C(/C=C/C1CCCCC1)c1ccccc1 | 18 | 15 | 21 | 21 | 10
O=C(/C=C/c1ccc(Cl)cc1Cl)c1ccccc1 | 17 | 14 | 20 | 18 | 12
O=C(/C(=C/C1CCCCC1)CCl)c1ccccc1 | 22 | 29 | 22 | 30 | 23
O=C(/C(=C/c1ccccc1)CCl)c1ccccc1 | 12 | 18 | 18 | 23 | 3.6
O=C(/C(=C/c1ccc(Cl)cc1)CCl)c1ccccc1 | 3.2 | 17 | 19 | 22 | 3.9
O=C(/C(=C/c1ccc(Cl)cc1Cl)CCl)c1ccccc1 | 3.1 | 6.3 | 13 | 15 | 3.8
O=C(/C(=C/C1CCCCC1)c1ccccc1)c1ccccc1 | 57 | 39 | 34 | 47 | 29
O=C(/C(=C\C1CCCCC1)c1ccccc1)c1ccccc1 | 59 | 74 | 64 | 63 | 64
O=C(/C(=C\c1ccc(Cl)cc1Cl)c1ccccc1)c1ccccc1 | > 100 | 52 | 46 | 47 | 41
CC(=O)OC/C(=C\C1CCCCC1)C(=O)c1ccccc1 | 21 | 22 | 21 | 21 | 19
CCC(/C=C(\COC(C)=O)C(=O)c1ccccc1)CC | > 100 | 89 | 52 | 50 | 77
CC(=O)OC/C(=C\c1ccccc1)C(=O)c1ccccc1 | 17 | 16 | 17 | 20 | 4.8
C=C(C/C(=C\c1ccccc1)C(=O)c1ccccc1)C(=O)c1ccccc1 | 10 | 15 | 18 | 19 | 3
CC(=O)OC/C(=C\c1ccc(Cl)cc1)C(=O)c1ccccc1 | 2.3 | 5.3 | 4.8 | 3.2 | 2.6
C=C(C/C(=C\c1ccc(Cl)cc1)C(=O)c1ccccc1)C(=O)c1ccccc1 | 17 | 19 | 20 | 22 | 6.1
CC(=O)OC/C(=C\c1ccc(F)cc1)C(=O)c1ccccc1 | 17 | 14 | 13 | 25 | 4.2
C=C(C/C(=C\c1ccc(F)cc1)C(=O)c1ccccc1)C(=O)c1ccccc1 | 14 | 15 | 19 | 18 | 3.5
CC(=O)OC/C(=C/c1ccccc1Cl)C(=O)c1ccccc1 | 21 | 19 | 22 | 24 | 14
CC(=O)OC/C(=C\c1ccccc1Br)C(=O)c1ccccc1 | 22 | 17 | 21 | 20 | 14
CC(=O)OC/C(=C/c1ccccc1Br)C(=O)c1ccccc1 | 21 | 18 | 18 | 19 | 21
CC(=O)OC/C(=C\c1ccccc1F)C(=O)c1ccccc1 | 17 | 18 | 19 | 22 | 6.1

SMILES | GI50 [1] [µM] | GI50 [2] [µM] | GI50 [3] [µM] | GI50 [4] [µM] | GI50 [5] [µM]
C=C(C/C(=C\c1ccccc1F)C(=O)c1ccccc1)C(=O)c1ccccc1 | 15 | 14 | 17 | 20 | 3.5
CC(=O)OC/C(=C\c1ccc(Cl)cc1Cl)C(=O)c1ccccc1 | 3.1 | 9.5 | 14 | 16 | 3.5
CC(=O)OC/C(=C/c1ccc(Cl)cc1Cl)C(=O)c1ccccc1 | 23 | 20 | 19 | 22 | 22
CC(=O)OC/C(=C\c1ccc([N+](=O)[O-])cc1)C(=O)c1ccccc1 | 10 | 16 | 23 | 26 | 3.8
CC(=O)OC/C(=C/c1ccc([N+](=O)[O-])cc1)C(=O)c1ccccc1 | 41 | 36 | 83 | 36 | 32
CC(=O)OC/C(=C\c1ccccc1[N+](=O)[O-])C(=O)c1ccccc1 | 26 | 21 | 18 | 25 | 18
CC(=O)OC/C(=C/c1ccccc1[N+](=O)[O-])C(=O)c1ccccc1 | > 100 | 52 | > 100 | 78 | > 100
C=C(C/C(=C\c1ccc(OC)cc1)C(=O)c1ccccc1)C(=O)c1ccccc1 | 0.53 | 0.37 | 0.47 | 0.32 | 0.45
O=C(OC/C(=C\C1CCCCC1)C(=O)c1ccccc1)c1ccccc1 | 23 | 20 | 19 | 24 | 17
O=C(OC/C(=C\c1ccc(Cl)cc1Cl)C(=O)c1ccccc1)c1ccccc1 | 3.1 | 17 | 17 | 20 | 3.3
O=C(OC/C(=C/c1ccc(Cl)cc1Cl)C(=O)c1ccccc1)c1ccccc1 | 26 | 5.4 | 8.7 | 8.3 | 29
O=C(OC/C(=C\c1ccccc1[N+](=O)[O-])C(=O)c1ccccc1)c1ccccc1 | 3.9 | 16 | 18 | 22 | 4.3
O=C(OC/C(=C/c1ccccc1[N+](=O)[O-])C(=O)c1ccccc1)c1ccccc1 | > 100 | 18 | 21 | 30 | > 100
CC(=O)OC/C(=C\C1CCCCC1)C(=O)c1ccc(Cl)cc1 | 31 | 18 | 21 | 24 | 18
CC(=O)OC/C(=C\c1ccc(Cl)cc1)C(=O)c1ccc(Cl)cc1 | 4 | 5.4 | 18 | 19 | 3.4
CC(=O)OC/C(=C/c1ccc(Cl)cc1)C(=O)c1ccc(Cl)cc1 | 16 | 12 | 17 | 5.7 | 5.3
C=C(C/C(=C\c1ccc(Cl)cc1)C(=O)c1ccc(Cl)cc1)C(=O)c1ccc(Cl)cc1 | 16 | 17 | 24 | 21 | 5.3
CC(=O)OC/C(=C\c1ccc(Cl)cc1Cl)C(=O)c1ccc(Cl)cc1 | 3.2 | 5.2 | 8.1 | 4.6 | 3.4
CC(=O)OC/C(=C/c1ccc(Cl)cc1Cl)C(=O)c1ccc(Cl)cc1 | 22 | 20 | 20 | 19 | 21
COc1cc([C@@H]2c3cc4c(cc3[C@@H](O[C@@H]3O[C@@H]5CO[C@@H](C)O[C@H]5[C@H](O)[C@H]3O)[C@H]3COC(=O)[C@H]23)OCO4)cc(OC)c1O [ETOPOSIDE] | 1.4 | 22 | 23 | 3.3 | 15
